What was measured:
HepG2 = assay: Antiproliferative activity against human HepG2 cells after 72 hrs by MTT assay; format: functional, cell-based; conditions: HepG2, 72 h
Summary of the method: (§1)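 MTT assay. Log-phase cells were seeded at 3×10^3 cells/well and left overnight, then exposed to serial dilutions of compound (DMSO solutions) for 72 h in RPMI 1640 with 10% heat-inactivated FBS at 37 °C, 5% CO2. MTT (5 mg/mL, 20 µL) was added for 4 h at 37 °C and the formazan dissolved in DMSO. A490 was read. % inhibition = (1 − sample OD/control OD)×100; IC50 is the 50% growth-inhibition concentration. Triplicates, n = 3 independent experiments.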

HeLa = assay: Antiproliferative activity against human HeLa cells after 72 hrs by MTT assay; format: functional, cell-based; summary of the method: as §1
HT-29 = assay: Antiproliferative activity against human HT-29 cells after 72 hrs by MTT assay; format: functional, cell-based; conditions: HT-29, 72 h; summary of the method: as §1
A549 = assay: Antiproliferative activity against human A549 cells after 72 hrs by MTT assay; format: functional, cell-based; conditions: A549, 72 h; summary of the method: as §1
BGC-823 = assay: Antiproliferative activity against human BGC823 cells after 72 hrs by MTT assay; format: functional, cell-based; conditions: BGC-823, 72 h; summary of the method: as §1
MDCK = assay: Antiproliferative activity against MDCK cells after 72 hrs by MTT assay; format: cell-based; conditions: Canis lupus familiaris; summary of the method: as §1

Compound	IC50 (HepG2)	IC50 (HeLa)	IC50 (HT-29)	IC50 (A549)	IC50 (BGC-823)	IC50 (MDCK)
C=C(C)[C@@H]1CC[C@]2(C(=O)OCc3nc(C)c(C)nc3C)CC[C@]3(C)[C@H](CC[C@@H]4[C@@]5(C)CC[C@H](OC(=O)[C@H](C)N)C(C)(C)[C@@H]5CC[C@]43C)[C@@H]12	> 20 µM	6.62 µM	7.74 µM	6.33 µM	6.16 µM	> 40 µM
C=C(C)[C@@H]1CC[C@]2(C(=O)OCc3nc(C)c(C)nc3C)CC[C@]3(C)[C@H](CC[C@@H]4[C@@]5(C)CC[C@H](OC(=O)CN(C)C(=O)[C@@H]6CCCN6)C(C)(C)[C@@H]5CC[C@]43C)[C@@H]12	3.75 µM	3.02 µM	5.98 µM	3.91 µM	1.83 µM	11.3 µM
C=C(C)[C@@H]1CC[C@]2(C(=O)OCc3nc(C)c(C)nc3C)CC[C@]3(C)[C@H](CC[C@@H]4[C@@]5(C)CC[C@H](OC(=O)[C@@H](N)[C@@H](C)CC)C(C)(C)[C@@H]5CC[C@]43C)[C@@H]12	12.7 µM	> 20 µM	15.9 µM	14.5 µM	> 20 µM	> 40 µM
C=C(C)[C@@H]1CC[C@]2(C(=O)OCc3nc(C)c(C)nc3C)CC[C@]3(C)[C@H](CC[C@@H]4[C@@]5(C)CC[C@H](OC(=O)[C@@H](N)CO)C(C)(C)[C@@H]5CC[C@]43C)[C@@H]12	4.03 µM	2.74 µM	4.35 µM	4.39 µM	6.21 µM	8.56 µM
C=C(C)[C@@H]1CC[C@]2(C(=O)OCc3nc(C)c(C)nc3C)CC[C@]3(C)[C@H](CC[C@@H]4[C@@]5(C)CC[C@H](OC(=O)CN(C)C(=O)[C@H](C)N)C(C)(C)[C@@H]5CC[C@]43C)[C@@H]12	4.27 µM	4.55 µM	3.86 µM	5.18 µM	4.38 µM	14.6 µM
C=C(C)[C@@H]1CC[C@]2(C(=O)OCc3nc(C)c(C)nc3C)CC[C@]3(C)[C@H](CC[C@@H]4[C@@]5(C)CC[C@H](O)C(C)(C)[C@@H]5CC[C@]43C)[C@@H]12	5.7 µM	8 µM	7.41 µM	3.56 µM	6.87 µM	18.2 µM
C=C(C)[C@@H]1CC[C@]2(C(=O)OCc3nc(C)c(C)nc3C)CC[C@]3(C)[C@H](CC[C@@H]4[C@@]5(C)CC[C@H](OC(=O)CN)C(C)(C)[C@@H]5CC[C@]43C)[C@@H]12	6.77 µM	4.24 µM	3.97 µM	3.62 µM	3.87 µM	5.82 µM
C=C(C)[C@@H]1CC[C@]2(C(=O)OCc3nc(C)c(C)nc3C)CC[C@]3(C)[C@H](CC[C@@H]4[C@@]5(C)CC[C@H](OC(=O)[C@H](N)CC(=O)O)C(C)(C)[C@@H]5CC[C@]43C)[C@@H]12	> 20 µM	> 20 µM	> 20 µM	> 20 µM	> 20 µM	> 40 µM
C=C(C)[C@@H]1CC[C@]2(C(=O)OCc3nc(C)c(C)nc3C)CC[C@]3(C)[C@H](CC[C@@H]4[C@@]5(C)CC[C@H](OC(=O)[C@@H](N)C(C)C)C(C)(C)[C@@H]5CC[C@]43C)[C@@H]12	5.91 µM	8.63 µM	> 20 µM	6.9 µM	7.14 µM	> 40 µM
C=C(C)[C@@H]1CC[C@]2(C(=O)OCc3nc(C)c(C)nc3C)CC[C@]3(C)[C@H](CC[C@@H]4[C@@]5(C)CC[C@H](OC(=O)CNC(=O)[C@@H]6CCCN6)C(C)(C)[C@@H]5CC[C@]43C)[C@@H]12	3.48 µM	2.2 µM	4.11 µM	2.98 µM	0.84 µM	6.63 µM
C=C(C)[C@@H]1CC[C@]2(C(=O)OCc3nc(C)c(C)nc3C)CC[C@]3(C)[C@H](CC[C@@H]4[C@@]5(C)CC[C@H](OC(=O)CN(C)C(=O)CN)C(C)(C)[C@@H]5CC[C@]43C)[C@@H]12	4.94 µM	2.62 µM	3.31 µM	2.96 µM	3.43 µM	8.08 µM
C=C(C)[C@@H]1CC[C@]2(C(=O)OCc3nc(C)c(C)nc3C)CC[C@]3(C)[C@H](CC[C@@H]4[C@@]5(C)CC[C@H](OC(=O)[C@@H]6CCCN6)C(C)(C)[C@@H]5CC[C@]43C)[C@@H]12	4.54 µM	6.33 µM	2.73 µM	3.36 µM	3.47 µM	10.2 µM
C=C(C)[C@@H]1CC[C@]2(C(=O)OCc3nc(C)c(C)nc3C)CC[C@]3(C)[C@H](CC[C@@H]4[C@@]5(C)CC[C@H](OC(=O)CNC(=O)CN)C(C)(C)[C@@H]5CC[C@]43C)[C@@H]12	4 µM	2.4 µM	3.19 µM	1.95 µM	2.88 µM	7.45 µM
C=C(C)[C@@H]1CC[C@]2(C(=O)OCc3nc(C)c(C)nc3C)CC[C@]3(C)[C@H](CC[C@@H]4[C@@]5(C)CC[C@H](OC(=O)CNC(=O)[C@H](C)N)C(C)(C)[C@@H]5CC[C@]43C)[C@@H]12	2.27 µM	3.19 µM	3.67 µM	3.25 µM	4.99 µM	16.2 µM
C=C(C)[C@@H]1CC[C@]2(C(=O)OCc3nc(C)c(C)nc3C)CC[C@]3(C)[C@H](CC[C@@H]4[C@@]5(C)CC[C@H](OC(=O)[C@@H](N)CC(C)C)C(C)(C)[C@@H]5CC[C@]43C)[C@@H]12	> 40 µM	> 20 µM	> 20 µM	> 20 µM	> 20 µM	> 40 µM
C=C(C)[C@@H]1CC[C@]2(C(=O)OCc3nc(C)c(C)nc3C)CC[C@]3(C)[C@H](CC[C@@H]4[C@@]5(C)CC[C@H](OC(=O)[C@@H]6CCC(=O)N6)C(C)(C)[C@@H]5CC[C@]43C)[C@@H]12	5.86 µM	6.59 µM	3.78 µM	4.11 µM	4.7 µM	9.24 µM
C=C(C)[C@@H]1CC[C@]2(C(=O)OCc3nc(C)c(C)nc3C)CC[C@]3(C)[C@H](CC[C@@H]4[C@@]5(C)CC[C@H](OC(=O)[C@@H](N)Cc6ccccc6)C(C)(C)[C@@H]5CC[C@]43C)[C@@H]12	> 40 µM	> 40 µM	> 20 µM	> 40 µM	> 20 µM	> 40 µM
C=C(C)[C@@H]1CC[C@]2(C(=O)OCc3nc(C)c(C)nc3C)CC[C@]3(C)[C@H](CC[C@@H]4[C@@]5(C)CC[C@H](OC(=O)[C@H](C)NC(=O)[C@H](C)N)C(C)(C)[C@@H]5CC[C@]43C)[C@@H]12	1.93 µM	4.49 µM	4.18 µM	2.54 µM	2.51 µM	10.2 µM
C=C(C)[C@@H]1CC[C@]2(C(=O)OCc3nc(C)c(C)nc3C)CC[C@]3(C)[C@H](CC[C@@H]4[C@@]5(C)CC[C@H](OC(=O)CN(C)C(=O)CNC)C(C)(C)[C@@H]5CC[C@]43C)[C@@H]12	3.94 µM	5.08 µM	8.32 µM	4.83 µM	4.1 µM	10.9 µM

From ChEMBL document CHEMBL4049390, “Combination of amino acid/dipeptide with ligustrazine-betulinic acid as antitumor agents” (Eur J Med Chem, 2017)
